Laboratory results reported in ChEMBL document CHEMBL1143912, “Synthesis and anti-HIV evaluation of novel 1,3-disubstituted thieno[3,2-c][1,2,6]thiadiazin-4(3H)-one 2,2-dioxides(TTDDs)” (Bioorg Med Chem, 2008).
Calls of active or inactive are those of the source. The rule behind the calls is not given here.

What was measured:
[1] = Cytotoxicity against human MT4 cells after 4 days by MTT assay; assay type: cell-based
In short: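 Uninfected MT-4 cells were run in parallel with the antiviral assay, exposed to serial compound concentrations (DMSO stocks, 10 mg/ml) for 4 days at 37 °C, with viability read by MTT. CC50 is the concentration cutting mock-infected cell viability by 50%. ">" marks the highest concentration tested that was still non-cytotoxic. Values are means of at least two experiments.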

[2] = tested on: Human immunodeficiency virus 2; assay: Antiviral activity against HIV2 ROD assessed as inhibition of virus-induced cytopathogenicity in MT4 cells after 4 days by MTT assay; assay type: functional, organism-based
In short: (§1)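 MT-4 cells at 1 × 10⁵ cells/mL infected at MOI 0.02, then immediately plated into wells holding serial concentrations of compound (DMSO stocks, 10 mg/ml). Incubated 4 days at 37 °C, then viable cells read by MTT. EC50 is the concentration protecting 50% of infected cells from viral cytopathicity. Values are means of at least two separate experiments.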

[3] = tested on: Human immunodeficiency virus 1; assay: Antiviral activity against HIV1 3B assessed as inhibition of virus-induced cytopathogenicity in MT4 cells after 4 days by MTT assay; assay type: functional, organism-based; conditions: Human immunodeficiency virus 1, 3B, MT4, 96 h; in short: as §1
[4] = Selectivity index, Ratio of CC50 for human MT4 cells to EC50 for HIV1 3B; assay type: functional
In short: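 SI is CC50 in mock-infected MT-4 cells divided by EC50 against HIV-1 IIIB. Both come from the same 4-day MTT assay run in parallel in infected (MOI 0.02) and uninfected cells, each as the mean of at least two experiments.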

Compound	CC50 at 96 h [1]	Activity [2]	EC50 [3]	Ratio CC50/EC50 [4]
CN1c2ccsc2C(=O)N(Cc2ccccc2)S1(=O)=O	202 µM	inactive	71 µM	3
Cc1ccnc2c1NC(=O)c1cccnc1N2C1CC1 [NEVIRAPINE]	683 µM		0.03 µM	22767
O=C1c2sccc2N(Cc2ccc(Cl)cc2Cl)S(=O)(=O)N1Cc1ccccc1	247 µM	inactive	52.1 µM	5
O=C1c2sccc2NS(=O)(=O)N1Cc1ccccc1	374 µM	inactive	> 374 µM	<1
Cc1cn([C@H]2C[C@H](N=[N+]=[N-])[C@@H](CO)O2)c(=O)[nH]c1=O [ZIDOVUDINE]	35.6 µM		0.0007 µM	50587
O=C1c2sccc2N(Cc2cccc(Cl)c2)S(=O)(=O)N1Cc1ccccc1	> 299 µM	inactive	5.9 µM	>51
O=C1c2sccc2N(Cc2ccc([N+](=O)[O-])cc2)S(=O)(=O)N1Cc1ccccc1	268 µM	inactive	> 268 µM	<1
N#Cc1ccc(CN2c3ccsc3C(=O)N(Cc3ccccc3)S2(=O)=O)cc1	8.5 µM	inactive	> 8.5 µM	<1
N#Cc1cccc(CN2c3ccsc3C(=O)N(Cc3ccccc3)S2(=O)=O)c1	> 306 µM	inactive	4 µM	>76
O=C1N(Cc2ccccc2Cl)c2cscc2S(=O)(=O)N1Cc1ccccc1	> 119 µM		0.1 µM	>1190
O=C1c2sccc2N(Cc2ccccc2Br)S(=O)(=O)N1Cc1ccccc1	> 270 µM	inactive	7.3 µM	>37
N#CCN1c2ccsc2C(=O)N(Cc2ccccc2)S1(=O)=O	5.7 µM	inactive	> 5.7 µM	<1
O=C1c2sccc2N(Cc2ccc(Cl)cc2)S(=O)(=O)N1Cc1ccccc1	8.2 µM	inactive	> 8.2 µM	<1
O=C1c2sccc2N(Cc2ccc(Br)cc2)S(=O)(=O)N1Cc1ccccc1	6.6 µM	inactive	> 6.6 µM	<1
O=C1c2sccc2N(Cc2ccccc2Cl)S(=O)(=O)N1Cc1ccccc1	> 299 µM	inactive	4.8 µM	>62
N#Cc1ccccc1CN1c2ccsc2C(=O)N(Cc2ccccc2)S1(=O)=O	> 306 µM	inactive	5.1 µM	>59
N#CCN1C(=O)N(Cc2ccccc2)S(=O)(=O)c2cscc21	503 µM		0.9 µM	559
O=C1c2sccc2N(Cc2ccccc2)S(=O)(=O)N1Cc1ccccc1	37.5 µM	inactive	> 37.5 µM	<1
